According to ChEMBL document CHEMBL1687823, “PA-824 exhibits time-dependent activity in a murine model of tuberculosis” (Antimicrob Agents Chemother, 2011):
Calls of active or inactive are those of the source. The rule behind the calls is not given here.

How the values were obtained:
[1] = system: Mycobacterium tuberculosis; experiment: Antitubercular activity against Mycobacterium tuberculosis H37Rv infected in po dosed BALB/c mouse assessed as reduction in log10 CFU count by single dose study; assay type: functional, organism-based
[2] = system: Mycobacterium tuberculosis; experiment: Antitubercular activity against Mycobacterium tuberculosis H37Rv infected in BALB/c mouse at 12.5 mg/kg, po for 5 days relative to control; assay type: functional, organism-based; set-up: dose 12.5 mg/kg
[3] = Tmax in BALB/c mouse up to 1456 mg/kg, po administered as single dose; assay type: ADME, organism-based; set-up: route oral; settings: in vivo
Summary of the method: (§1)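 Uninfected 6-week female BALB/c mice received single oral gavage doses of 3–1,458 mg/kg as a cyclodextrin-micelle suspension. Three mice per time point were bled by cardiac puncture under isoflurane at 0.5–120 h. Serum levels were measured by validated HPLC-UV (standards 0.20–50 µg/ml).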

[4] = Elimination half life in BALB/c mouse up to 1456 mg/kg, po administered as single dose; assay type: ADME, organism-based; set-up: route oral; settings: in vivo, read-out: beta t1/2 (converted); summary of the method: as §1
[5] = system: Mycobacterium tuberculosis; experiment: Antitubercular activity against Mycobacterium tuberculosis H37Rv infected in BALB/c mouse assessed as reduction in log10 CFU count at 96 mg/kg, po for 5 days relative to control; assay type: functional
[6] = system: Mycobacterium tuberculosis; experiment: fT>MIC for >= 1 log reduction in CFU count in Mycobacterium tuberculosis H37Rv in using simulated dose of at 100 mg assessed as time during compound concentration exceeds MIC of 0.03125 ug/ml assuming 5% unbound compound concentration by one compartment human pharmacokinetic model; assay type: functional
Summary of the method: (§2)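 A one-compartment PK model was fitted to human data to get median parameters. It simulated steady-state total and free concentrations for 100, 200 or 400 mg once daily, assuming 5, 7, 10 or 15% unbound drug. Free T>MIC was computed against MICs of 0.03125–0.25 µg/ml and compared with the mouse-derived T>MIC target for 1-log10 kill.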

[7] = system: Mycobacterium tuberculosis; experiment: fT>MIC for >= 1 log reduction in CFU count in Mycobacterium tuberculosis H37Rv in using simulated dose of at 100 mg assessed as time during compound concentration exceeds MIC of 0.03125 ug/ml assuming 7% unbound compound concentration by one compartment human pharmacokinetic model; assay type: functional; summary of the method: as §2
[8] = system: Mycobacterium tuberculosis; experiment: fT>MIC for >= 1 log reduction in CFU count in Mycobacterium tuberculosis H37Rv in using simulated dose of at 400 mg assessed as time during compound concentration exceeds MIC of 0.03125 ug/ml assuming 10% unbound compound concentration by one compartment human pharmacokinetic model; assay type: functional; summary of the method: as §2
[9] = system: Mycobacterium tuberculosis; experiment: fT>MIC for >= 1 log reduction in CFU count in Mycobacterium tuberculosis H37Rv in using simulated dose of at 200 mg assessed as time during compound concentration exceeds MIC of 0.03125 ug/ml assuming 15% unbound compound concentration by one compartment human pharmacokinetic model; assay type: functional; summary of the method: as §2
[10] = system: Mycobacterium tuberculosis; experiment: fT>MIC for >= 1 log reduction in CFU count in Mycobacterium tuberculosis H37Rv in using simulated dose of at 400 mg assessed as time during compound concentration exceeds MIC of 0.03125 ug/ml assuming 15% unbound compound concentration by one compartment human pharmacokinetic model; assay type: functional; summary of the method: as §2
[11] = system: Mycobacterium tuberculosis; experiment: fT>MIC for >= 1 log reduction in CFU count in Mycobacterium tuberculosis H37Rv in using simulated dose of at 400 mg assessed as time during compound concentration exceeds MIC of 0.06250 ug/ml assuming 5% unbound compound concentration by one compartment human pharmacokinetic model; assay type: functional
Summary of the method: (§3)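 Human steady-state simulation: one-compartment PK model fitted to patient data, chosen by AIC. Median PK parameters used to simulate total and free concentrations, assuming 5, 7, 10 or 15% unbound, for 100, 200 and 400 mg once daily. Free levels compared with MICs of 0.03125 to 0.25 µg/ml to give %T>MIC; T>MIC is the cumulative percentage of the dosing interval above MIC.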

[12] = system: Mycobacterium tuberculosis; experiment: fT>MIC for >= 1 log reduction in CFU count in Mycobacterium tuberculosis H37Rv in using simulated dose of at 100 mg assessed as time during compound concentration exceeds MIC of 0.06250 ug/ml assuming 7% unbound compound concentration by one compartment human pharmacokinetic model; assay type: functional; summary of the method: as §2
[13] = system: Mycobacterium tuberculosis; experiment: fT>MIC for >= 1 log reduction in CFU count in Mycobacterium tuberculosis H37Rv in using simulated dose of at 200 mg assessed as time during compound concentration exceeds MIC of 0.06250 ug/ml assuming 7% unbound compound concentration by one compartment human pharmacokinetic model; assay type: functional; summary of the method: as §2
[14] = system: Mycobacterium tuberculosis; experiment: fT>MIC for >= 1 log reduction in CFU count in Mycobacterium tuberculosis H37Rv in using simulated dose of at 400 mg assessed as time during compound concentration exceeds MIC of 0.06250 ug/ml assuming 7% unbound compound concentration by one compartment human pharmacokinetic model; assay type: functional; summary of the method: as §3
[15] = system: Mycobacterium tuberculosis; experiment: fT>MIC for >= 1 log reduction in CFU count in Mycobacterium tuberculosis H37Rv in using simulated dose of at 200 mg assessed as time during compound concentration exceeds MIC of 0.06250 ug/ml assuming 10% unbound compound concentration by one compartment human pharmacokinetic model; assay type: functional; summary of the method: as §2
[16] = system: Mycobacterium tuberculosis; experiment: fT>MIC for >= 1 log reduction in CFU count in Mycobacterium tuberculosis H37Rv in using simulated dose of at 400 mg assessed as time during compound concentration exceeds MIC of 0.06250 ug/ml assuming 15% unbound compound concentration by one compartment human pharmacokinetic model; assay type: functional; summary of the method: as §2
[17] = system: Mycobacterium tuberculosis; experiment: fT>MIC for >= 1 log reduction in CFU count in Mycobacterium tuberculosis H37Rv in using simulated dose of at 200 mg assessed as time during compound concentration exceeds MIC of 0.12500 ug/ml assuming 7% unbound compound concentration by one compartment human pharmacokinetic model; assay type: functional; summary of the method: as §2
[18] = system: Mycobacterium tuberculosis; experiment: fT>MIC for >= 1 log reduction in CFU count in Mycobacterium tuberculosis H37Rv in using simulated dose of at 400 mg assessed as time during compound concentration exceeds MIC of 0.12500 ug/ml assuming 7% unbound compound concentration by one compartment human pharmacokinetic model; assay type: functional; summary of the method: as §3
[19] = system: Mycobacterium tuberculosis; experiment: fT>MIC for >= 1 log reduction in CFU count in Mycobacterium tuberculosis H37Rv in using simulated dose of at 200 mg assessed as time during compound concentration exceeds MIC of 0.12500 ug/ml assuming 10% unbound compound concentration by one compartment human pharmacokinetic model; assay type: functional; summary of the method: as §2
[20] = system: Mycobacterium tuberculosis; experiment: fT>MIC for >= 1 log reduction in CFU count in Mycobacterium tuberculosis H37Rv in using simulated dose of at 400 mg assessed as time during compound concentration exceeds MIC of 0.12500 ug/ml assuming 10% unbound compound concentration by one compartment human pharmacokinetic model; assay type: functional; summary of the method: as §3
[21] = system: Mycobacterium tuberculosis; experiment: fT>MIC for >= 1 log reduction in CFU count in Mycobacterium tuberculosis H37Rv in using simulated dose of at 400 mg assessed as time during compound concentration exceeds MIC of 0.12500 ug/ml assuming 15% unbound compound concentration by one compartment human pharmacokinetic model; assay type: functional; summary of the method: as §3
[22] = system: Mycobacterium tuberculosis; experiment: fT>MIC for >= 1 log reduction in CFU count in Mycobacterium tuberculosis H37Rv in using simulated dose of at 200 mg assessed as time during compound concentration exceeds MIC of 0.25000 ug/ml assuming 5% unbound compound concentration by one compartment human pharmacokinetic model; assay type: functional; summary of the method: as §2
[23] = AUC (0 to t) in mouse at 100 or 50 mg/kg, po administered as single dose; assay type: ADME, organism-based; set-up: dose 50 mg/kg, route oral; settings: plasma

O=[N+]([O-])c1cn2c(n1)OC[C@@H](OCc1ccc(OC(F)(F)F)cc1)C2 [PRETOMANID]
Activity [1]: Dose-dependent effect | Activity [2]: Active | Tmax [3]: 4 h | half-life [4]: 4 h | log10cfu [5]: 2 | fT>MIC [6]: 46% | fT>MIC [7]: 67% | fT>MIC [8]: 100% | fT>MIC [9]: 100% | fT>MIC [10]: 100% | fT>MIC [11]: 100% | fT>MIC [12]: 0% | fT>MIC [13]: 67% | fT>MIC [14]: 100% | fT>MIC [15]: 100% | fT>MIC [16]: 100% | fT>MIC [17]: 4% | fT>MIC [18]: 67% | fT>MIC [19]: 46% | fT>MIC [20]: 100% | fT>MIC [21]: 100% | fT>MIC [22]: 0% | AUC(0-t) [23]: 70400 ng·h/mL
